Assay results from ChEMBL document CHEMBL1135980, “Novel angular benzophenazines: dual topoisomerase I and topoisomerase II inhibitors as potential anticancer agents” (J Med Chem, 2002).

How the values were obtained:
[1] = Rf is the resistance factor and is the ratio of the IC50 on the resistant cell line over the IC50 on the parental COR-L23/P cell line; settings: human
How it was run: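 Resistance factor computed as IC50 in COR-L23/R (MRP-overexpressing) divided by IC50 in COR-L23/P. Both IC50s come from a 5-6 day sulforhodamine B proliferation assay.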

NCI-H69 [2] = test: Rf is the resistance factor and is the ratio of the IC50 on the resistant cell line over the IC50 on the parental H69/P cell line; format: functional, Homo sapiens
How it was run: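 Resistance factor computed as IC50 in H69/LX4 (Pgp-overexpressing) divided by IC50 in H69/P. Both IC50s come from a 5-6 day Alamar Blue proliferation assay.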

COR-L23 [3] = test: Cytotoxicity measured using the COR-L23 parental (COR-L23/P) human non small cell lung carcinoma cell line; format: functional, cell-based
How it was run: (§1)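 COR-L23/P (parental) or COR-L23/R (MRP-overexpressing) human NSCLC cells; compound added, then 5-6 days incubation; proliferation read by sulforhodamine B staining.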

COR-L23 [4] = test: Cytotoxicity measured with the drug resistant human non small cell lung carcinoma cell line COR-L23 (COR-L23/R) which over expresses multidrug resistance associated with protein(MRP); format: functional, cell-based; how it was run: as §1
NCI-H69 [5] = test: Cytotoxicity measured using the drug resistant, P-glycoprotein (Pgp) expressing human small cell lung carcinoma cell line H69/LX4; format: functional, cell-based
How it was run: (§2)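 H69/P (parental) or H69/LX4 (P-glycoprotein-overexpressing) human SCLC cells; compound added, then 5-6 days incubation; proliferation read with Alamar Blue.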

NCI-H69 [6] = test: Cytotoxicity measured using the H69 parental (H69/P) human small cell lung carcinoma cell line; format: functional, cell-based; how it was run: as §2
Mus musculus [7] = test: pharmacokinetics in female BALB/c mice measured as AUC after 20 mg/kg iv administration; format: ADME, organism-based; set-up: dose 20 mg/kg, route intravenous; settings: in vivo
How it was run: (§3)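 Female Balb/c mice dosed intravenously at 20 or 50 mg/kg. Blood taken by cardiac puncture under anaesthesia into heparinized syringes at times from 2 min to 24 h. Plasma prepared by centrifugation and drug measured by HPLC; plasma PK parameters derived.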

Mus musculus [8] = test: pharmacokinetics in female BALB/c mice measured as AUC after 50 mg/kg iv administration; format: ADME, organism-based; set-up: dose 50 mg/kg, route intravenous; settings: in vivo; how it was run: as §3
Mus musculus [9] = test: pharmacokinetics in female BALB/c mice measured as AUC after 50 mg/kg Preoral administration; format: ADME, organism-based; set-up: dose 50 mg/kg; settings: in vivo, po
How it was run: (§4)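 Female Balb/c mice given 50 mg/kg by oral gavage. Blood taken by cardiac puncture under anaesthesia into heparinized syringes at 2 min-24 h. Plasma analyzed by HPLC; plasma PK parameters derived, with oral bioavailability relative to iv dosing.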

[10] = pharmacokinetics in female BALB/c mice measured as Cl after 20 mg/kg iv administration; format: ADME, organism-based; set-up: dose 20 mg/kg, route intravenous; settings: mouse, in vivo; how it was run: as §3
[11] = pharmacokinetics in female BALB/c mice measured as Cmax after 20 mg/kg iv administration; format: ADME, organism-based; set-up: dose 20 mg/kg, route intravenous; settings: mouse, in vivo; how it was run: as §3
[12] = pharmacokinetics in female BALB/c mice measured as Cmax after 50 mg/kg iv administration; format: ADME, organism-based; set-up: dose 50 mg/kg, route intravenous; settings: mouse, in vivo; how it was run: as §3
[13] = pharmacokinetics in female BALB/c mice measured as Cmax after 50 mg/kg Preoral administration; format: ADME, organism-based; set-up: route oral, dose 50 mg/kg; settings: mouse, in vivo, po; how it was run: as §4
[14] = pharmacokinetics in female BALB/c mice measured as bioavailability (F) after 50 mg/kg peroral administration; format: ADME, organism-based; settings: mouse, in vivo, po; how it was run: as §4
[15] = pharmacokinetics in female BALB/c mice measured as Cl after 50 mg/kg iv administration; format: ADME, organism-based; set-up: dose 50 mg/kg, route intravenous; settings: mouse, in vivo; how it was run: as §3
[16] = pharmacokinetics in female BALB/c mice measured as Kel after 20 mg/kg iv administration; format: ADME, organism-based; set-up: dose 20 mg/kg, route intravenous; settings: mouse, in vivo; how it was run: as §3
[17] = pharmacokinetics in female BALB/c mice measured as Kel after 50 mg/kg iv administration; format: ADME, organism-based; set-up: dose 50 mg/kg, route intravenous; settings: mouse, in vivo; how it was run: as §3
[18] = pharmacokinetics in female BALB/c mice measured as Kel after 50 mg/kg Preoral administration; format: ADME, organism-based; set-up: dose 50 mg/kg; settings: mouse, in vivo, po; how it was run: as §4
[19] = pharmacokinetics in female BALB/c mice measured as Vss after 20 mg/kg iv administration; format: ADME, organism-based; set-up: dose 20 mg/kg, route intravenous; settings: mouse, in vivo, read-out: Vss; how it was run: as §3
[20] = pharmacokinetics in female BALB/c mice measured as Vss after 50 mg/kg iv administration; format: ADME, organism-based; set-up: dose 50 mg/kg, route intravenous; settings: mouse, in vivo, read-out: Vss; how it was run: as §3

Row | SMILES | Rf [1] | Rf (NCI-H69 [2]) | IC50 (COR-L23 [3]) | IC50 (COR-L23 [4]) | IC50 (NCI-H69 [5]) | IC50 (NCI-H69 [6]) | other results
1 | CN(C)CCNC(=O)c1cccc2nc3ccc4ccccc4c3nc12 | 1.4 | 1.9 | 102 nM | 140 nM | 130 nM | – | –
2 | COc1cccc2c1ccc1nc3cccc(C(=O)NC(CCO)CN(C)C)c3nc12 (stereo not drawn) | – | 1.1 | – | – | 28 nM | 26 nM | –
3 | COc1cccc2c1ccc1nc3cccc(C(=O)NCC(C)N(C)C)c3nc12 (stereo not drawn) | – | 1.2 | – | – | 126 nM | 101 nM | –
4 | COc1cccc2c1ccc1nc3cccc(C(=O)NCCN(C)C)c3nc12 | 1.4 | 1.4 | 14 nM | 20 nM | 49 nM | – | –
5 | COc1cccc2c1ccc1nc3cccc(C(=O)N[C@H](C)CN(C)C)c3nc12 | 1.2 | 1.2 | 10.1 nM | 12.1 nM | 29 nM | – | AUC (Mus musculus [7]): 64 ug min m-1; AUC (Mus musculus [8]): 156 ug min m-1; AUC (Mus musculus [9]): 114 ug min m-1; clearance [10]: 6.3 mL/min; Cmax [11]: 800 ng/mL; Cmax [12]: 2900 ng/mL; Cmax [13]: 350 ng/mL; bioavailability [14]: 72%; clearance [15]: 6.4 mL/min; k el [16]: 7.33e-05 s⁻¹; k el [17]: 5e-05 s⁻¹; k el [18]: 3.33e-05 s⁻¹; Vd [19]: 1.3 L; Vd [20]: 1.9 L
6 | COc1cccc2c1ccc1nc3cccc(C(=O)NCCCN(C)C)c3nc12 | – | 1.3 | – | – | 597 nM | 470 nM | –
7 | COc1ccc2c(ccc3nc4cccc(C(=O)NCCN(C)C)c4nc32)c1 | 1.2 | 1.3 | 68 nM | 79 nM | 185 nM | 141 nM | –
8 | CN(C)CCNC(=O)c1cccc2nc3ccc4c(O)cccc4c3nc12 | 1.1 | 1.4 | 15 nM | 17 nM | 48 nM | 35 nM | –
9 | CN(C)CCNC(=O)c1cccc2nc3ccc4cc(O)ccc4c3nc12 | 1.4 | 1.8 | 67 nM | 96 nM | 193 nM | 109 nM | –
10 | CN(C)CCNC(=O)c1cccc2nc3ccc4c([N+](=O)[O-])cccc4c3nc12 | 1.2 | 1.3 | 20 nM | 24 nM | 120 nM | 96 nM | –
11 | CN(C)CCNC(=O)c1cccc2nc3ccc4c(Br)cccc4c3nc12 | – | 2.2 | – | – | 171 nM | 77 nM | –
12 | COc1cccc2c1C(=O)c1c(O)c3c(c(O)c1C2=O)C[C@@](O)(C(=O)CO)C[C@@H]3O[C@H]1C[C@H](N)[C@H](O)[C@H](C)O1 [DOXORUBICIN] | – | 142 | 20.1 nM | 319 nM | 3870 nM | – | –
13 | CC[C@@]1(O)C(=O)OCc2c1cc1n(c2=O)Cc2cc3c(CN(C)C)c(O)ccc3nc2-1 [TOPOTECAN] | – | 3.9 | 13.2 nM | 20 nM | 62.9 nM | – | –
